# Calls of active or inactive are those of the source. The rule behind the calls is not given here.
# Key:
# Mus musculus [1] = experiment: Anticonvulsant activity in albino CF-1 mouse assessed as protection against maximal electroshock-induced seizures at 100 mg/kg, ip; assay type: functional, organism-based; set-up: dose 100 mg/kg
# In short: (§1)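 Screened under the NINDS ASP in male albino Carworth Farms No. 1 mice (ip) or male albino Sprague-Dawley rats (ip or po), using MES, 6 Hz (32 mA) and subcutaneous pentylenetetrazol seizure tests. Initial qualitative tests used preset doses (e.g., 30, 50, 100 mg/kg). ED50 values with 95% confidence intervals came from dose–response data collected at the time of peak effect.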
# Mus musculus [2] = experiment: Anticonvulsant activity in ip dosed albino CF-1 mouse assessed as protection against 6 Hz psychomotor seizure measured at 0.5 hrs; assay type: functional; conditions: albino CF-1, ip; in short: as §1
Compound,Activity (Mus musculus [1]),ED50 (Mus musculus [2]) [mg/kg]
Fc1cccc(COc2ccccc2)c1,inactive,–
COC[C@@H](NC(C)=O)C(=O)NCc1ccccc1 [LACOSAMIDE],–,10

# Reference: ChEMBL document CHEMBL3091364, “Benzyloxybenzylammonium chlorides: Simple amine salts that display anticonvulsant activity” (Bioorg Med Chem, 2013)
